Measured values as given in ChEMBL document CHEMBL1157382, “Scopularides A and B, cyclodepsipeptides from a marine sponge-derived fungus, Scopulariopsis brevicaulis” (2008).
Calls of active or inactive are those of the source. The calls are words filed in the database; no cut-off is given here.

How the values were obtained:
[1] = Antitumor activity against human Panc89 cells assessed as reduction of viability at 10 ug/ml; type: functional
In short: (§1)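 Viability was measured in the pancreatic tumor lines Colo357 and Panc89 and the colon tumor line HT29, with compound present at a final concentration of 10 µg/mL. The read-out is percent reduction in cell viability.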

HT-29 = assay: Antitumor activity against human HT29 cells assessed as reduction of viability at 10 ug/ml; type: functional; in short: as §1
Escherichia coli = assay: Antimicrobial activity against Escherichia coli; type: functional, organism-based
Pseudomonas fluorescens = assay: Antimicrobial activity against Pseudomonas fluorescens; type: functional, organism-based
Nakaseomyces glabratus = assay: Antimicrobial activity against Candida glabrata; type: functional, organism-based
COLO357 = assay: Antitumor activity against human Colo357 cells assessed as reduction of viability at 10 ug/ml; type: functional; in short: as §1

CCCCC(C)[C@@H]1CC(=O)NCC(=O)N[C@@H](C(C)C)C(=O)N[C@H](CC(C)C)C(=O)N[C@@H](C)C(=O)N[C@@H](Cc2ccccc2)C(=O)O1 (some centres not stated) [SCOPULARIDE B]
Activity [1]: 49% | Activity (HT-29): 24% | Activity (Escherichia coli): inactive | Activity (Pseudomonas fluorescens): inactive | Activity (Nakaseomyces glabratus): inactive | Activity (COLO357): 26%

CCCCCCC(C)[C@@H]1CC(=O)NCC(=O)N[C@@H](C(C)C)C(=O)N[C@H](CC(C)C)C(=O)N[C@@H](C)C(=O)N[C@@H](Cc2ccccc2)C(=O)O1 (some centres not stated) [SCOPULARIDE A]
Activity [1]: 42% | Activity (HT-29): 37% | Activity (Escherichia coli): inactive | Activity (Pseudomonas fluorescens): inactive | Activity (Nakaseomyces glabratus): inactive | Activity (COLO357): 36%
